This note sets out measurements from ChEMBL document CHEMBL1687922, “Dipeptidyl peptidase IV dependent water-soluble prodrugs of highly lipophilic bicyclic nucleoside analogues” (J Med Chem, 2011).

Each structure is given as a SMILES string. Converted amounts (≈) assume the structure as drawn. Bounds are passed on as bounds.

Data set [1] in a line: Stability of the compound assessed as conversion of prodrug to 3-[(2R,4S, 5R)-4-hydroxy-5-(hydroxymethyl)oxolan-2-yl]-6-(4-pentylphenyl)furo[2, 3-d]pyrimidin-2-one in presence of Dipeptidyl-peptidase 4. Format: physicochemical. Put shortly: (§1)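 Prodrug at 50 μM in PBS (0.1% DMSO) at 37 °C; reaction started with purified CD26 (1.5 mU) or 20% human or bovine serum in PBS. Aliquots taken at time points were quenched in cold methanol on ice, centrifuged, and the supernatant analysed by reverse-phase RP-8 HPLC (NaH2PO4/heptanesulfonic acid pH 3.2 versus acetonitrile gradient) for prodrug, intermediates and parent.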

Data set [2] is described as follows: Cytotoxicity against HEL cells assessed as alteration of cell morphology. Format: cell-based. The following applies: human. The method in brief: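 Uninfected HEL fibroblasts were exposed to the test compounds. MCC is the minimal concentration giving microscopically detectable alteration of cell morphology.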
The subject of data set [3] is Human alphaherpesvirus 3. The experiment in a line: Antiviral activity against Varicella zoster virus YS infected in HEL cells assessed as reduction in virus induced cytopathicity. Format: functional, organism-based. The following applies: Human alphaherpesvirus 3, YS. Put shortly: (§2)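 Confluent HEL fibroblast monolayers were infected with 20 PFU of VZV (Oka or YS strain). After 1-2 h adsorption, residual virus was removed and varying compound concentrations were added. Plaque formation was scored when untreated infected controls reached completion.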
For orientation: Cytopathic effects are the visible damage that an infection or toxin causes in cultured cells.

A short description of data set [4]: Aqueous solubility of the compound at 25 DegC after 24 hrs. The format is physicochemical. The following applies: water. The method in brief: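 Thermodynamic water solubility was measured at 25 °C after 24 h, typically as the mean of two measurements (variation <20%).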
Data set [5] can be described thus: Stability of the compound assessed as conversion of prodrug to 3-[(2R,4S, 5R)-4-hydroxy-5-(hydroxymethyl)oxolan-2-yl]-6-(4-pentylphenyl)furo[2, 3-d]pyrimidin-2-one in presence of Dipeptidyl-peptidase 4 and 20 % bovine serum. The format is physicochemical. The following applies: cattle. The method in brief: as §1
Data set [6] can be described thus: Stability of the compound assessed as conversion of prodrug to 3-[(2R,4S, 5R)-4-hydroxy-5-(hydroxymethyl)oxolan-2-yl]-6-(4-pentylphenyl)furo[2, 3-d]pyrimidin-2-one in presence of Dipeptidyl-peptidase 4 and 20 % human serum. The format is physicochemical. Put shortly:
as §1

A short description of data set [7]: Chemical stability of the compound in PBS buffer at pH 7.4 assessed as compound remaining after 24 hrs by HPLC. Format: physicochemical. The following applies: read-out: Stability. The method in brief:
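Prodrug was held in PBS pH 7.4 at room temperature for 24 h. Percent intact prodrug was determined by HPLC.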

The nature of data set [8]: Cytotoxicity against HEL cells assessed as inhibition of cell proliferation. Format: cell-based. The following applies: human.
In data set [9] the test system is Human alphaherpesvirus 3. The data set can be described thus: Antiviral activity against Varicella zoster virus OKA infected in HEL cells assessed as reduction in virus induced cytopathicity. The format is functional, organism-based. The following applies: Human alphaherpesvirus 3, OKA. The method in brief: as §2
The nature of data set [10]: Aqueous solubility of the compound at 25 DegC after 4 hrs. The following applies: water. Format: physicochemical.
The test system of data set [11] is Mus musculus. The experiment in a line: Bioavailability in mouse assessed as fold increase in 3-[(2R,4S, 5R)-4-hydroxy-5-(hydroxymethyl)oxolan-2-yl]-6-(4-pentylphenyl)furo[2, 3-d]pyrimidin-2-one level within 0 to 180 mins administered by oral gavage. Format: ADME, organism-based. The following applies: in vivo. Put shortly: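 Female mice received equimolar single oral gavage doses (parent […]) in 0.5% carboxymethylcellulose. Three mice per time point were sacrificed at 15, 30, 45, 60, 90, 120 and 180 min. Plasma was analysed for parent compound by HPLC with fluorescence detection, using relative peak areas. Fold increase in parent plasma levels over 0-180 min was calculated relative to the parent compound.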

A short description of data set [12]: Stability of the compound assessed as conversion of prodrug to 3-[(2R,4S, 5R)-4-hydroxy-5-(hydroxymethyl)oxolan-2-yl]-6-(4-pentylphenyl)furo[2, 3-d]pyrimidin-2-one in presence of Dipeptidyl-peptidase 4, 20 % human serum and 2.5 uM DPPIV inhibitor vildagliptin. The format is physicochemical. The method in brief:
(§3)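 Prodrug conversion by purified DPPIV/CD26 or by human, bovine or murine serum (20% in PBS) was run with varying concentrations of vildagliptin. Prodrug, intermediate and parent were quantified by HPLC.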

A short description of data set [13]: Stability of the compound assessed as conversion of prodrug to 3-[(2R,4S, 5R)-4-hydroxy-5-(hydroxymethyl)oxolan-2-yl]-6-(4-pentylphenyl)furo[2, 3-d]pyrimidin-2-one in presence of Dipeptidyl-peptidase 4 and 2.5 uM DPPIV inhibitor vildagliptin. The format is physicochemical. Put shortly: as §3
The subject of data set [14] is Caco-2. The data set can be described thus: Stability in human CaCo-2 cells assessed as appearance of 3-[(2R,4S, 5R)-4-hydroxy-5-(hydroxymethyl)oxolan-2-yl]-6-(4-pentylphenyl)furo[2, 3-d]pyrimidin-2-one at the apical side of the cell. Format: ADME, cell-based. The following applies: in the assay text read “basolateral side” for “apical side”. The method in brief:
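CaCo-2 cells were seeded at 1.5 × 10⁵ cells/well in upper cups of dual-chamber 24-well trays in DMEM with 10% FBS and grown to confluence (~3 days). Upper medium was replaced with DMEM containing compound at 100 μM; bottom medium was replaced with PBS. Upper and bottom cups were sampled at 0-7 and 24 h into cold methanol and analysed by HPLC.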

Data set [15] can be described thus: Stability of the compound assessed as conversion of prodrug to 3-[(2R,4S, 5R)-4-hydroxy-5-(hydroxymethyl)oxolan-2-yl]-6-(4-pentylphenyl)furo[2, 3-d]pyrimidin-2-one in presence of Dipeptidyl-peptidase 4, 20 % bovine serum and 2.5 uM DPPIV inhibitor vildagliptin. Format: physicochemical. The following applies: cattle. Put shortly:
as §3

A short description of data set [16]: Stability of the compound assessed as conversion of prodrug to 3-[(2R,4S, 5R)-4-hydroxy-5-(hydroxymethyl)oxolan-2-yl]-6-(4-pentylphenyl)furo[2, 3-d]pyrimidin-2-one in presence of Dipeptidyl-peptidase 4, 20 % murine serum and 2.5 uM DPPIV inhibitor vildagliptin. The format is physicochemical. The following applies: mouse. The method in brief:
as §3

Broadly, the EC50 is the midpoint of the concentration-response curve. Usually solubility stands for how much of the substance goes into solution per volume. A word on the CC50: it is the concentration giving 50% cytotoxicity. `CCCCCc1ccc(-c2cc3cn([C@H]4C[C@H](O)[C@@H](COC(=O)[C@@H](NC(=O)[C@@H]5CCCN5C(=O)[C@@H](N)CC(=O)O)C(C)C)O4)c(=O)nc3o2)cc1`: the Activity result in [1] is recorded as “Active”; in data set [5] it was “Not Active”; in [6], “Not Active”. For the same compound, in [2], the MCC was over 5 µM. Besides, the EC50 in data set [3] amounted to 73 nM; in data set [9], 32 nM. Also, in data set [4], the solubility at 24 h turned out to be 15 mg/mL (≈ 21.1 mM). Further, the remaining at 24 h in data set [7] is over 95%. Also, the CC50 in data set [8] was 52000 nM.

Regarding `CCCCCc1ccc(-c2cc3cn([C@H]4C[C@H](O)[C@@H](COC(=O)[C@H](C)NC(=O)[C@@H]5CCCN5C(=O)[C@@H](N)C(C)C)O4)c(=O)nc3o2)cc1`, the MCC in data set [2] was over 0.5 µM. The compound also came in with a solubility at 4 h in data set [10] of 6.1 mg/mL (≈ 9.16 mM). Moreover, the EC50 in data set [3] was determined as 3 nM; in data set [9], 6 nM. Further, the result in [5] and in data set [6] was Active. Also, the remaining at 24 h in [7] turned out to be 74%. The CC50 in data set [8] was found to be 44000 nM.

With `CCCCCc1ccc(-c2cc3cn([C@H]4C[C@H](O)[C@@H](COC(=O)[C@@H](NC(=O)[C@@H]5CCCN5C(=O)[C@@H](N)CCCCN)C(C)C)O4)c(=O)nc3o2)cc1`, the result in [1] was Active. For the same compound, the MCC in [2] is over 5 µM. The EC50 in [3] stood at 22 nM; in [9], 18 nM. The solubility at 24 h in [4] was determined as 55 mg/mL (≈ 76.1 mM). Also, the “fold change (FC)” value in [11] turned out to be 15. The remaining at 24 h in data set [7] is over 95%. In addition, the CC50 in [8] was 29000 nM.

For the compound `CCCCCc1ccc(-c2cc3cn([C@H]4C[C@H](OC(=O)[C@@H](NC(=O)[C@@H]5CCCN5C(=O)[C@@H](N)C(C)C)C(C)C)[C@@H](COC(=O)[C@@H](NC(=O)[C@@H]5CCCN5C(=O)[C@@H](N)C(C)C)C(C)C)O4)c(=O)nc3o2)cc1`, the MCC in [2] was over 5 µM. Also, the EC50 came to 260 nM in data set [3] and 127 nM in [9]. Further, in data set [4], the solubility at 24 h is 77 mg/mL (≈ 77.8 mM). Moreover, the “fold change (FC)” value in data set [11] turned out to be 12. In data set [7], the remaining at 24 h is over 95%. In addition, the CC50 in data set [8] stood at 50000 nM.

Consider `CCCCCc1ccc(-c2cc3cn([C@H]4C[C@H](O)[C@@H](CO)O4)c(=O)nc3o2)cc1` [CF1743], for which the MCC in data set [2] was over 20 µM. This compound also came in with a solubility at 24 h in data set [4] of 0.018 mg/mL (≈ 0.0452 mM).

`CCCCCc1ccc(-c2cc3cn([C@H]4C[C@H](OC(=O)[C@@H](NC(=O)[C@@H]5CCCN5C(=O)[C@@H](N)C(C)C)C(C)C)[C@@H](CO)O4)c(=O)nc3o2)cc1`: the MCC in data set [2] amounted to 60 µM. The 50% effective concentration (EC50) was 16 nM in data set [3] and 18 nM in data set [9]. The solubility at 24 h in [4] was found to be 5.2 mg/mL (≈ 7.49 mM). In addition, the “fold change (FC)” value in [11] came out at 7. The remaining at 24 h in [7] was over 95%. For the same compound, the CC50 in data set [8] amounted to 17000 nM.

On to `CCCCCc1ccc(-c2cc3cn([C@H]4C[C@H](O)[C@@H](COC(=O)[C@@H](NC(=O)[C@@H]5CCCN5C(=O)[C@@H](N)C(C)C)C(C)C)O4)c(=O)nc3o2)cc1`, for which the MCC in [2] was over 2 µM. Also, the EC50 in [3] stood at 154 nM; in data set [9], 89 nM. This compound yielded a solubility at 24 h in [4] of 1.2 mg/mL (≈ 1.73 mM). For the same compound, in [11], the “fold change (FC)” value is recorded as 13. For the same compound, the Activity result is “Not Active” in data set [12]; “Not Active” in [13]; “Active” in data set [14]; “Not Active” in [15]; “Not Active” in data set [16]. For the same compound, in data set [7], the remaining at 24 h is over 95%. In addition, the CC50 in [8] was over 100000 nM.

In the case of `CCCCCc1ccc(-c2cc3cn([C@H]4C[C@H](O)[C@@H](COC(=O)[C@H](Cc5ccccc5)NC(=O)[C@@H]5CCCN5C(=O)[C@@H](N)C(C)C)O4)c(=O)nc3o2)cc1`, in data set [2], the MCC is over 0.5 µM. For the same compound, in [10], the solubility at 4 h came out at 1.1 mg/mL (≈ 1.48 mM). The EC50 in data set [3] worked out at 10 nM; in data set [9], 13 nM. Also, the result in data set [5] and in data set [6] was Active. For the same compound, the remaining at 24 h in data set [7] turned out to be 52%. Also, the CC50 in data set [8] came out at 40000 nM.

In the case of `CCCCCc1ccc(-c2cc3cn([C@H]4C[C@H](O)[C@@H](COC(=O)[C@@H](NC(=O)[C@@H]5CCCN5C(=O)[C@@H](N)CC(N)=O)C(C)C)O4)c(=O)nc3o2)cc1`, in [1], the result was Active. In addition, the MCC in data set [2] is over 5 µM. For the same compound, the EC50 in [3] came to 85 nM; in data set [9], 42 nM. Also, in data set [4], the concentration in solution (solubility at 24 h) was 39 mg/mL (≈ 55 mM). Also, the remaining at 24 h in data set [7] is over 95%. The CC50 in data set [8] was 56000 nM.

`CCCCCc1ccc(-c2cc3cn([C@H]4C[C@H](O)[C@@H](COC(=O)[C@H](CC(C)C)NC(=O)[C@@H]5CCCN5C(=O)[C@@H](N)C(C)C)O4)c(=O)nc3o2)cc1`: the MCC in [2] is over 0.5 µM. The solubility at 4 h in [10] was found to be 14 mg/mL (≈ 19.8 mM). Further, the EC50 in data set [3] worked out at 6 nM; in data set [9], 9 nM. The “fold change (FC)” value in data set [11] is 11. Moreover, the outcome in [5] and in [6] was Active. Also, the remaining at 24 h in data set [7] came out at 69%. For the same compound, the CC50 in data set [8] came to 31000 nM.
